In ChEMBL document CHEMBL1138533 (Antimicrob Agents Chemother, 2007):
One block for each compound: values may come before it.

Key:
Assay type in all cases: ADME, organism-based
[1] = fAUC (0 to 24 hrs) in beta lactamase-negative Haemophilus influenzae pharmacokinetic simulation model dosed as amoxicillin-clavulanic acid at simulated human serum concentration of 2000/125 mg, po bid after 48 hrs; settings: in vivo
Method in brief: (§1)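 Two-compartment hollow-fibre dynamic model at 37°C, Haemophilus test medium; total or free serum profiles of oral bid regimens simulated over 48 h by computer-controlled peristaltic dilution. […] Parameters from noncompartmental analysis: Cmax/Tmax observed, AUC0-24 by linear-log trapezoidal rule. Triplicate.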

[2] = Half life in beta lactamase-negative Haemophilus influenzae pharmacokinetic simulation model dosed as amoxicillin-clavulanic acid at simulated human serum concentration of 2000/125 mg, po bid after 48 hrs
[3] = fAUC (0 to 24 hrs) in beta lactamase-positive Haemophilus influenzae pharmacokinetic simulation model dosed as amoxicillin-clavulanic acid at simulated human serum concentration of 2000/125 mg, po bid after 48 hrs; settings: in vivo; method in brief: as §1
[4] = Unbound drug concentration in beta lactamase-positive Haemophilus influenzae pharmacokinetic simulation model dosed as amoxicillin-clavulanic acid at simulated human serum concentration of 2000/125 mg, po bid after 4 hrs; method in brief: as §1
[5] = Unbound drug concentration in beta lactamase-negative Haemophilus influenzae pharmacokinetic simulation model dosed as amoxicillin-clavulanic acid at simulated human serum concentration of 2000/125 mg, po bid after 8 hrs; method in brief: as §1
[6] = Unbound drug concentration in beta lactamase-negative Haemophilus influenzae pharmacokinetic simulation model dosed as amoxicillin-clavulanic acid at simulated human serum concentration of 2000/125 mg, po bid after 10 hrs; method in brief: as §1
[7] = Unbound drug concentration in beta lactamase-positive Haemophilus influenzae pharmacokinetic simulation model dosed as amoxicillin-clavulanic acid at simulated human serum concentration of 2000/125 mg, po bid after 6 hrs; settings: in vivo; method in brief: as §1
[8] = Unbound drug concentration in beta lactamase-negative Haemophilus influenzae pharmacokinetic simulation model dosed as amoxicillin-clavulanic acid at simulated human serum concentration of 2000/125 mg, po bid after 4 hrs; method in brief: as §1
[9] = Drug concentration in beta lactamase-negative Haemophilus influenzae pharmacokinetic simulation model dosed as amoxicillin-clavulanic acid at simulated human serum concentration of 2000/125 mg, po bid after 10 hrs; settings: in vivo
[10] = fTmax in beta lactamase-negative Haemophilus influenzae pharmacokinetic simulation model dosed as amoxicillin-clavulanic acid at simulated human serum concentration of 2000/125 mg, po bid after 48 hrs; settings: read-out: fTmax; method in brief: as §1
[11] = Drug concentration in beta lactamase-positive Haemophilus influenzae pharmacokinetic simulation model dosed as amoxicillin-clavulanic acid at simulated human serum concentration of 2000/125 mg, po bid after 3 hrs; settings: in vivo
[12] = Unbound drug concentration in beta lactamase-negative Haemophilus influenzae pharmacokinetic simulation model dosed as amoxicillin-clavulanic acid at simulated human serum concentration of 2000/125 mg, po bid after 1 hr; method in brief: as §1
[13] = Drug concentration in beta lactamase-positive Haemophilus influenzae pharmacokinetic simulation model dosed as amoxicillin-clavulanic acid at simulated human serum concentration of 2000/125 mg, po bid after 6 hrs; settings: in vivo
[14] = Drug concentration in beta lactamase-positive Haemophilus influenzae pharmacokinetic simulation model dosed as amoxicillin-clavulanic acid at simulated human serum concentration of 2000/125 mg, po bid after 4 hrs; settings: in vivo
[15] = Drug concentration in beta lactamase-negative Haemophilus influenzae pharmacokinetic simulation model dosed as amoxicillin-clavulanic acid at simulated human serum concentration of 2000/125 mg, po bid after 2 hrs; settings: in vivo
[16] = Cmax in beta lactamase-negative Haemophilus influenzae pharmacokinetic simulation model dosed as amoxicillin-clavulanic acid at simulated human serum concentration of 2000/125 mg, po bid after 48 hrs
[17] = Unbound drug concentration in beta lactamase-negative Haemophilus influenzae pharmacokinetic simulation model dosed as amoxicillin-clavulanic acid at simulated human serum concentration of 2000/125 mg, po bid after 2 hrs; method in brief: as §1
[18] = Unbound drug concentration in beta lactamase-positive Haemophilus influenzae pharmacokinetic simulation model dosed as amoxicillin-clavulanic acid at simulated human serum concentration of 2000/125 mg, po bid after 8 hrs; settings: in vivo; method in brief: as §1
[19] = Cmax in beta lactamase-positive Haemophilus influenzae pharmacokinetic simulation model dosed as amoxicillin-clavulanic acid at simulated human serum concentration of 2000/125 mg, po bid after 48 hrs
[20] = Unbound drug concentration in beta lactamase-positive Haemophilus influenzae pharmacokinetic simulation model dosed as amoxicillin-clavulanic acid at simulated human serum concentration of 2000/125 mg, po bid after 1.5 hr; method in brief: as §1
[21] = Unbound drug concentration in beta lactamase-positive Haemophilus influenzae pharmacokinetic simulation model dosed as amoxicillin-clavulanic acid at simulated human serum concentration of 2000/125 mg, po bid after 2 hrs; settings: in vivo; method in brief: as §1
[22] = Drug concentration in beta lactamase-positive Haemophilus influenzae pharmacokinetic simulation model dosed as amoxicillin-clavulanic acid at simulated human serum concentration of 2000/125 mg, po bid after 10 hrs
[23] = Unbound drug concentration in beta lactamase-negative Haemophilus influenzae pharmacokinetic simulation model dosed as amoxicillin-clavulanic acid at simulated human serum concentration of 2000/125 mg, po bid after 6 hrs; method in brief: as §1
[24] = Tmax in beta lactamase-negative Haemophilus influenzae pharmacokinetic simulation model dosed as amoxicillin-clavulanic acid at simulated human serum concentration of 2000/125 mg, po bid after 48 hrs; method in brief: as §1
[25] = Drug concentration in beta lactamase-negative Haemophilus influenzae pharmacokinetic simulation model dosed as amoxicillin-clavulanic acid at simulated human serum concentration of 2000/125 mg, po bid after 1 hr
[26] = AUC (0 to 24 hrs) in beta lactamase-positive Haemophilus influenzae pharmacokinetic simulation model dosed as amoxicillin-clavulanic acid at simulated human serum concentration of 2000/125 mg, po bid after 48 hrs
[27] = Drug concentration in beta lactamase-positive Haemophilus influenzae pharmacokinetic simulation model dosed as amoxicillin-clavulanic acid at simulated human serum concentration of 2000/125 mg, po bid after 1 hr; settings: in vivo
[28] = Unbound drug concentration in beta lactamase-negative Haemophilus influenzae pharmacokinetic simulation model dosed as amoxicillin-clavulanic acid at simulated human serum concentration of 2000/125 mg, po bid after 3 hrs; method in brief: as §1
[29] = Unbound drug concentration in beta lactamase-positive Haemophilus influenzae pharmacokinetic simulation model dosed as amoxicillin-clavulanic acid at simulated human serum concentration of 2000/125 mg, po bid after 1 hr; method in brief: as §1
[30] = Unbound drug concentration in beta lactamase-negative Haemophilus influenzae pharmacokinetic simulation model dosed as amoxicillin-clavulanic acid at simulated human serum concentration of 2000/125 mg, po bid after 12 hrs; method in brief: as §1
[31] = Unbound drug concentration in beta lactamase-negative Haemophilus influenzae pharmacokinetic simulation model dosed as amoxicillin-clavulanic acid at simulated human serum concentration of 2000/125 mg, po bid after 1.5 hr; method in brief: as §1
[32] = fCmax in beta lactamase-negative Haemophilus influenzae pharmacokinetic simulation model dosed as amoxicillin-clavulanic acid at simulated human serum concentration of 2000/125 mg, po bid after 48 hrs; settings: in vivo; method in brief: as §1
[33] = Drug concentration in beta lactamase-positive Haemophilus influenzae pharmacokinetic simulation model dosed as amoxicillin-clavulanic acid at simulated human serum concentration of 2000/125 mg, po bid after 12 hrs; settings: in vivo
[34] = Unbound drug concentration in beta lactamase-positive Haemophilus influenzae pharmacokinetic simulation model dosed as amoxicillin-clavulanic acid at simulated human serum concentration of 2000/125 mg, po bid after 3 hrs; settings: in vivo; method in brief: as §1
[35] = Half life of free unbound fraction in beta lactamase-negative Haemophilus influenzae pharmacokinetic simulation model dosed as amoxicillin-clavulanic acid at simulated human serum concentration of 2000/125 mg, po bid after 48 hrs; settings: read-out: ft1/2 (converted)
[36] = fCmax in beta lactamase-positive Haemophilus influenzae pharmacokinetic simulation model dosed as amoxicillin-clavulanic acid at simulated human serum concentration of 2000/125 mg, po bid after 48 hrs; settings: in vivo; method in brief: as §1
[37] = AUC (0 to 24 hrs) in beta lactamase-negative Haemophilus influenzae pharmacokinetic simulation model dosed as amoxicillin-clavulanic acid at simulated human serum concentration of 2000/125 mg, po bid after 48 hrs
[38] = Unbound drug concentration in beta lactamase-positive Haemophilus influenzae pharmacokinetic simulation model dosed as amoxicillin-clavulanic acid at simulated human serum concentration of 2000/125 mg, po bid after 12 hrs; settings: in vivo; method in brief: as §1
[39] = Unbound drug concentration in beta lactamase-positive Haemophilus influenzae pharmacokinetic simulation model dosed as amoxicillin-clavulanic acid at simulated human serum concentration of 2000/125 mg, po bid after 10 hrs; settings: in vivo; method in brief: as §1
[40] = Protein binding in beta lactamase-negative Haemophilus influenzae pharmacokinetic simulation model dosed as amoxicillin-clavulanic acid at simulated human serum concentration of 2000/125 mg, po bid after 48 hrs; settings: read-out: PB (converted)
[41] = Drug concentration in beta lactamase-negative Haemophilus influenzae pharmacokinetic simulation model dosed as amoxicillin-clavulanic acid at simulated human serum concentration of 2000/125 mg, po bid after 3 hrs; settings: in vivo

fAUC [1]: 60700 ng·h/mL
half-life [2]: 1.3 h
fAUC [3]: 22500 ng·h/mL
Drug uptake [4]: 0.8 µg/mL
Drug uptake [5]: 1.7 µg/mL
Drug uptake [6]: 0.6 µg/mL
Drug uptake [7]: < 0.03 µg/mL
Drug uptake [8]: 8.2 µg/mL
Drug uptake [9]: 0.8 µg/mL
Tmax [10]: 1.5 h
Drug uptake [11]: 10.5 µg/mL
Drug uptake [12]: 10.4 µg/mL
Drug uptake [13]: 2.1 µg/mL
Drug uptake [14]: 5.5 µg/mL
Drug uptake [15]: 15.5 µg/mL
Cmax [16]: 17200 ng/mL
Drug uptake [17]: 11.8 µg/mL
Drug uptake [18]: < 0.03 µg/mL
Cmax [19]: 17400 ng/mL
Drug uptake [20]: 13.3 µg/mL
Drug uptake [21]: 7.8 µg/mL
Drug uptake [22]: < 0.03 µg/mL
Drug uptake [23]: 5 µg/mL
Tmax [24]: 1.5 h
Drug uptake [25]: 11.6 µg/mL
AUC at 24 h [26]: 48700 ng·h/mL
Drug uptake [27]: 11.6 µg/mL
Drug uptake [28]: 10.1 µg/mL
Drug uptake [29]: 9.9 µg/mL
Drug uptake [30]: 0.3 µg/mL
Drug uptake [31]: 13.6 µg/mL
fCmax [32]: 13.6 µg/mL
Drug uptake [33]: < 0.03 µg/mL
Drug uptake [34]: 2.9 µg/mL
half-life [35]: 1.4 h
fCmax [36]: 13.3 µg/mL
AUC at 24 h [37]: 73100 ng·h/mL
Drug uptake [38]: < 0.03 µg/mL
Drug uptake [39]: < 0.03 µg/mL
SMILES: CC1(C)S[C@@H]2[C@H](NC(=O)[C@H](N)c3ccc(O)cc3)C(=O)N2[C@H]1C(=O)O [AMOXICILLIN]

fAUC [1]: 2900 ng·h/mL
half-life [2]: 1 h
fAUC [3]: 2800 ng·h/mL
Drug uptake [4]: 0.1 µg/mL
Drug uptake [5]: < 0.03 µg/mL
Drug uptake [6]: < 0.03 µg/mL
fraction unbound at 48 h [40]: 0.75
Drug uptake [7]: 0.1 µg/mL
Drug uptake [8]: 0.2 µg/mL
Drug uptake [9]: < 0.03 µg/mL
Tmax [10]: 1.5 h
Drug uptake [11]: 0.7 µg/mL
Drug uptake [12]: 0.9 µg/mL
Drug uptake [13]: 0.1 µg/mL
Drug uptake [14]: 0.4 µg/mL
Drug uptake [15]: 1.4 µg/mL
Cmax [16]: 2100 ng/mL
Drug uptake [17]: 1 µg/mL
Drug uptake [18]: < 0.03 µg/mL
Cmax [19]: 2100 ng/mL
Drug uptake [20]: 1.4 µg/mL
Drug uptake [21]: 1 µg/mL
Drug uptake [22]: < 0.03 µg/mL
Drug uptake [23]: 0.1 µg/mL
Drug uptake [41]: 0.7 µg/mL
Tmax [24]: 1.5 h
Drug uptake [25]: 1.3 µg/mL
AUC at 24 h [26]: 4500 ng·h/mL
Drug uptake [27]: 1.2 µg/mL
Drug uptake [28]: 0.5 µg/mL
Drug uptake [29]: 0.9 µg/mL
Drug uptake [30]: < 0.03 µg/mL
Drug uptake [31]: 1.5 µg/mL
fCmax [32]: 1.5 µg/mL
Drug uptake [33]: < 0.03 µg/mL
Drug uptake [34]: 0.4 µg/mL
half-life [35]: 1 h
fCmax [36]: 1.4 µg/mL
AUC at 24 h [37]: 4700 ng·h/mL
Drug uptake [38]: < 0.03 µg/mL
Drug uptake [39]: < 0.03 µg/mL
SMILES: O=C(O)[C@H]1/C(=C/CO)O[C@@H]2CC(=O)N21 [CLAVULANIC ACID]
